Source: PubChem BioAssay
CSC inhib: cancer stem cell viability inhibitors, primary screen, luminescence. 300,000 tested, 1.1% active. AID 2717, 2010. inhibition, % at 7.5 µM. cancer stem cell-like cells viability; in the data active = inhibition above about 75%; inconclusive = no clear call, values can overlap the other calls; tested in HMLE shEcad cells
Beta apoptosis: inhibitors of cytokine-induced beta cell apoptosis, primary screen, luminescence | INS-1E cytokine-induced death, ATP luminescence, 48 h; percent of positive-control rescue, neutral wells zero | 300,000 tested, 0.8% active | protection from apoptosis, % (test concentration not listed);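 active = Every replicate reaches about 75%, or at least half do and their mean reaches it too, limit read from the data; inconclusive = At least half of replicates reach the limit but their mean does not; inactive = Under half of replicates reach the limit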;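 note: higher means more ATP so stronger rescue from cytokine killing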
Mdm2-MdmX inh: inhibitors of human Mdm2-MdmX association, primary screen, cell-based, luminescence, split luciferase, SaOS-2, uHTS. Protein Mdm4 (Homo sapiens) + E3 ubiquitin-protein ligase Mdm2 (Homo sapiens), …. SaOS-2 split-luciferase Mdm2/MdmX complementation. inhibition, % at 8 µM. 330,000 tested, 3% active;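 active = inhibition of at least 50% at 8 µM in the primary screen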
Target sequence (O15151 whole entry, looked up): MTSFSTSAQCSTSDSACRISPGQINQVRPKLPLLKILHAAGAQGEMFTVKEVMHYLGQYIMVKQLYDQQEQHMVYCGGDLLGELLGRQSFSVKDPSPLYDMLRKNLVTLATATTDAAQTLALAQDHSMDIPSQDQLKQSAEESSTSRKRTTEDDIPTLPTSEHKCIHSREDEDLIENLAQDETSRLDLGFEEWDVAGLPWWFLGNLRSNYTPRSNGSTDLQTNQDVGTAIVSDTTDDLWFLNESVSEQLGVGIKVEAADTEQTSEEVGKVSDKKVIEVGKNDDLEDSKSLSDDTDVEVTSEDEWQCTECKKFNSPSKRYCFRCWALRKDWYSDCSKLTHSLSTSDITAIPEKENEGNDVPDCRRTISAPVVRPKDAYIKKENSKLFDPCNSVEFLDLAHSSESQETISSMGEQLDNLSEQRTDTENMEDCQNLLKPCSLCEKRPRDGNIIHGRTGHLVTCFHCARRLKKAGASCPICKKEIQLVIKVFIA
Target sequence (Q00987 whole entry, looked up): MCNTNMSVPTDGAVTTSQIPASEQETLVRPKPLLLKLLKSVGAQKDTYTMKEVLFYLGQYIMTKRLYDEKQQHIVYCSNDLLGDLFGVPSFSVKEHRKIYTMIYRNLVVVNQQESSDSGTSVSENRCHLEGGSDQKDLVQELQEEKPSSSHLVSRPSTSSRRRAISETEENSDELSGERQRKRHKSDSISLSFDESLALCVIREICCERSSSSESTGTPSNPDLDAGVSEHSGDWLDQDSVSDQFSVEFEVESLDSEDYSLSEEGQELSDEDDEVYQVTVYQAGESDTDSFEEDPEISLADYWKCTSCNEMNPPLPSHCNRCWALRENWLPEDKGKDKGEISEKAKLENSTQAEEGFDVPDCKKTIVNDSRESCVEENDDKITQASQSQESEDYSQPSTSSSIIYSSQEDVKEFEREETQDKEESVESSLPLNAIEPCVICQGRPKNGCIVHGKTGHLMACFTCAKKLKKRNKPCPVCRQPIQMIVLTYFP
T cruzi inh: inhibitors of intracellular T. cruzi growth, primary screen, luminescence, NIH3T3 host cells; AID 1885, 2009; T. cruzi beta-gal in NIH3T3, 90 h; inhibition, % (no concentration beside the values); 300,000 tested, 1.4% active;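 active = mean inhibition across valid replicates above about 55%, limit read from the data; inconclusive = mean below that limit but half or more replicates reach it; inactive = mean below it, under half of replicates reach it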;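 note: signal also drops with host cell toxicity which is not excluded here; higher percent means less beta-gal luminescence so fewer parasites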
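System – NIH/3T3 host cells with β-galactosidase reporter T. cruzi · Doses – single 50 nL compound addition per well in DMSO · Reagent – 5000 T. cruzi trypomastigotes/well · Medium – Low-serum DMEM with 2% FBS · Timing – ≥90 h infection period, 3 h prior cell attachment · Evaluation – parasite load inhibition, % · Technique – GalScreen luminescence, 60 min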
CHOP UPR activ: activators of apoptotic CHOP UPR arm, primary screen, cell-based, CHO-CHOP luciferase reporter, luminescence, uHTS | UPR activation; percent of tunicamycin response over DMSO baseline | activation, % at 10 µM | 330,000 tested, 0.34% active | AID 449763, 2010;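 active = at 10 µM dose, activation of 40% or more, normalized to positive control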
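Assay system: CHO cells with stable CHOP pathway luciferase reporter; Buffer or medium: F12 plus 10% serum; Times: 16-18 h cell attachment, then 6 h compound exposure, 37 °C; Signal: luciferase luminescence; Read-out basis: percent activation relative to tunicamycin control; Control set: tunicamycin high control, DMSO low control.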
XBP1 UPR activ: activators of adaptive XBP1 UPR arm, primary screen, cell-based, CHO-XBP1 luciferase reporter, luminescence, uHTS; IRE1-XBP1 UPR activation; percent of tunicamycin response, DMSO as zero; activation, % at 20 µM; 330,000 tested, 0.33% active;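 active = versus positive control, 20 µM dose yields 30% or more activation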
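Material: IRE1-XBP1 luciferase reporter CHO line / Quantity: one thousand reporter cells per well / Buffer or medium: F12 with 10% serum / Compound: 20 µM single concentration, DMSO 1% / Times: 6 h treatment, 37 °C / Detection: Steady-Glo luciferase glow luminescence, 10 min after reagent addition / Benchmarks: tunicamycin high, DMSO low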
Mdm2 MdmX conf: Mdm2-MdmX complex disruptors, retested hits, confirmation, luminescence, single concentration | shares compounds with Mdm2-MdmX inh | Mdm2-MdmX binding, luminescent assay | inhibition, % at 8 µM | 10,000 tested, 55% active; in the data active = inhibition above about 40%
FLuc counter: full-length luciferase signal inhibition, confirmation, counter-screen for Mdm2/MdmX interaction inhibitor project, cell-based, single concentration, SaOS-2 | 6,200 tested, 77% active | inhibition, % at 8 µM | SaOS-2 full-length luciferase counterscreen, luminescence | shares compounds with Mdm2-MdmX inh;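 active = mean inhibition at 8 µM reaching about 37%, which flags the compound as non-specific, limit read from the data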;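 note: p53-null SaOS-2 cells with luciferase driven by a doxycycline-inducible promoter; compound on cells about two nights before reading with doxycycline added after day one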
Of the large screens only hits and unclear results are named; the others gave an inactive call (follow-up assays come after a bar, where shown). Compounds with a hit are over-represented: about 5% of the library has one in this group of screens.

O=C(O)c1ccccc1C(=O)c1ccc(Sc2ccc(Cl)cc2)c([N+](=O)[O-])c1	none
CC[C@@]1(C(=O)OC)N[C@H](CN(C)C(=O)COC)[C@@H]2C(=O)N(C)C(=O)[C@@H]21	none (no result: CSC inhib, Beta apoptosis, T cruzi inh)
Cc1c(C(=O)NCc2ccc3c(c2)OCO3)oc2ccccc12	none
NC(=O)NCC12CC3CC(CC(C3)C1)C2	none
CCN(c1cccc(C)c1)S(=O)(=O)c1ccc(-c2cc(C)no2)s1	Mdm2-MdmX inh 53 | Mdm2 MdmX conf 53 | FLuc counter 69
CCc1ccc(OCC(=O)NC(NC(=S)Nc2ccc(Cl)cc2)C(Cl)(Cl)Cl)cc1 (stereo not drawn)	Mdm2-MdmX inh 84.3 | Mdm2 MdmX conf 92.1 | FLuc counter inactive
O=C(COc1ccc(Cl)cc1)NC1=NN(c2ccccc2)C(=O)C1	none
CCOC(=O)c1ccccc1Nc1cn(C(C)=O)c2ccccc12	Mdm2-MdmX inh 58.5 | Mdm2 MdmX conf 46.5 | FLuc counter 79.9
O=C(CSc1nc2ccc(Nc3nc(N4CCOCC4)nc(N4CCOCC4)n3)cc2s1)Nc1ccccc1Cl	Mdm2-MdmX inh 89 | Mdm2 MdmX conf inactive | FLuc counter 88
Cn1nc(CC(=O)Nc2ncc(Br)s2)c2ccccc2c1=O	Mdm2-MdmX inh 59 | Mdm2 MdmX conf inactive
CCOC(=O)C(CC)(CC)C(=O)/C=C/c1ccc(Br)cc1	Mdm2-MdmX inh 71.3 (no result: CSC inhib) | Mdm2 MdmX conf inactive | FLuc counter 65.5
COc1ccccc1N1CCN(C(=O)COc2ccc(Cl)cc2Br)CC1	Mdm2-MdmX inh 57.1 (no result: CSC inhib) | Mdm2 MdmX conf inactive | FLuc counter 59.6
CC(C)[C@H](N)c1nnc2n1N=C(c1ccc(Cl)cc1)CS2	none
O=C(N/N=C/c1c(O)ccc2ccccc12)c1cccnc1	CSC inhib inconclusive, Beta apoptosis 96.4, Mdm2-MdmX inh 69.6, T cruzi inh 66.2 | Mdm2 MdmX conf 74.2 | FLuc counter inactive
COc1cc(OC)c2ccc(=O)oc2c1C(CCN1CCCC1)c1ccc(N(C)C)cc1 (stereo not drawn)	none
NC(N)=N/N=C/c1ccc(OCc2ccc(Cl)cc2)cc1	Mdm2-MdmX inh 98.4, T cruzi inh 60.7 (no result: CSC inhib, Beta apoptosis) | Mdm2 MdmX conf inactive
CCOC(=O)CNC(=O)c1sc(NC(=O)/C=C/c2ccccc2)nc1C	Mdm2-MdmX inh 68.8 | Mdm2 MdmX conf inactive
CC1=NN(C(=S)Nc2ccccc2)C(C)(C)C1	none
CCN(CC)CCNC(=O)CCc1c(C)nc2c(c(C)nn2-c2ccc(C)cc2)c1C	Mdm2-MdmX inh 61 | Mdm2 MdmX conf inactive
CCOC(=O)COn1c(=O)c(-c2ccc(OC)c(OC)c2)[n+]([O-])c2ccccc21	Mdm2-MdmX inh 92.7 | Mdm2 MdmX conf inactive
C[C@H](NC(=O)c1[nH]cnc1C(=O)Nc1ccc(CNC(=O)OC(C)(C)C)cc1)C(=O)OCc1ccccc1	Mdm2-MdmX inh 80.1 | Mdm2 MdmX conf inactive
CCCCNc1c(-c2ccc(OC)c(Sc3ccc(OC)cc3)c2)nc2cnccn12	none (no result: CSC inhib, T cruzi inh)
COc1cc(C2C(C#N)=C(N)N(Nc3ccccc3)C3=C2C(=O)CC(C)(C)C3)ccc1OCc1cccc(F)c1 (stereo not drawn)	Mdm2-MdmX inh 61.5 | Mdm2 MdmX conf inactive
CCc1sc(NC(=O)C(C)C)nc1-c1ccccc1	none
C[C@@H]1CN([C@@H](C)CO)C(=O)Cc2cc(NC(=O)Nc3cccc4ccccc34)ccc2O[C@@H]1CN(C)Cc1ccc(C(F)(F)F)cc1	Mdm2-MdmX inh 65 (no result: T cruzi inh) | Mdm2 MdmX conf inactive
N#C/C(=C\c1cccc(Oc2ccc(C(F)(F)F)cc2[N+](=O)[O-])c1)c1nc2ccccc2[nH]1	none
CN(Cc1ccccc1)c1ncnc2ccc(Br)cc12	Mdm2-MdmX inh 57 | Mdm2 MdmX conf 49 | FLuc counter 39
CN(c1ccccc1)S(=O)(=O)c1ccc(NC(=O)c2ccccc2)cc1	none
O=C(Nc1ccc([N+](=O)[O-])cn1)c1cc(-c2cccc(Br)c2)nc2ccccc12	none (no result: CSC inhib)
N=c1c(S(=O)(=O)c2ccc(Cl)cc2)cc2c(=O)n3ccccc3nc2n1CCN1CCOCC1	none
COc1ccc(C(=O)NCC(=O)OCC(=O)N2CC(C)OC(C)C2)cc1OC (stereo not drawn)	none (no result: T cruzi inh)
CC1CCCC(C)N1C(=C(Cl)Cl)C(=C1SCCS1)[N+](=O)[O-] (stereo not drawn)	none
O=c1c2c3nc4ccccc4nc3n(/N=C/c3ccccn3)c2ncn1-c1ccccc1	Mdm2-MdmX inh 73.9 | Mdm2 MdmX conf 49.4 | FLuc counter 54.6
Cc1ccc(S(=O)(=O)Nc2c(C)nc3nc[nH]n3c2=O)c(C)c1	none
CCC(=O)c1ccc(O)c(CC=C(C)C)c1	Mdm2-MdmX inh 57 (no result: CSC inhib) | Mdm2 MdmX conf 44 | FLuc counter 42
Cc1ccc(C(=O)N/N=C/c2c(O)ccc3ccccc23)cn1	CSC inhib 80.7, Mdm2-MdmX inh 74.8, T cruzi inh 66.9 (no result: Beta apoptosis) | Mdm2 MdmX conf 81.5 | FLuc counter inactive
